Source: ChEMBL document CHEMBL1151228, “Three cyclooctapeptides and one glycoside from Microtoena prainiana” (J Nat Prod, 2004)
Activity calls are given as the source filed them. The rule behind the calls is not given here. Where a SMILES comes first, the peptide text is derived from it.

Key:
[1] = tested on: Human alphaherpesvirus 2; assay: Antiviral activity against HSV2 333 infected in african green monkey Vero cells assessed as virus-induced cytopathic effect at 250 ug/ml; format: functional, organism-based
Procedure, shortened: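 Vero cells infected with HSV-2 (strain 333); inhibition of viral replication read as cytopathic effect (CPE); compounds tested at 250 µg/mL; acyclovir as positive drug control.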

[2] = molecular target: Angiotensin-converting enzyme (Homo sapiens) (UniProt P12821); assay: Inhibition of ACE at 1 mg/ml
Procedure, shortened: (§1)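 ACE extract (10 µg total protein) preincubated with sample for 30 min at 37 °C. HHL substrate then added for 15 min at 37 °C. NaOH and O-phthaldialdehyde added, stopped after 10 min with HCl. His-Leu fluorescence read at ex 405/em 535 nm. % inhibition = 100×(N−S)/(N−B) against negative and blank controls. Captopril positive control; at least three determinations.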

[3] = molecular target: Angiotensin-converting enzyme (Homo sapiens) (UniProt P12821); assay: Inhibition of ACE at 0.1 mg/ml; procedure, shortened: as §1
[4] = Cytotoxicity against human N04 cells by SRB assay; format: functional, cell-based
Procedure, shortened: (§2)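 Sulforhodamine B (SRB) cytotoxicity assay on human tumour lines: breast cancer Bre04, lung cancer Lu04 and neuroma N04.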

[5] = Cytotoxicity against human Lu04 cells by SRB assay; format: functional, cell-based; procedure, shortened: as §2
[6] = Cytotoxicity against human Bre04 cells by SRB assay; format: functional, cell-based; procedure, shortened: as §2

Sequence of Angiotensin-converting enzyme (Homo sapiens) (P12821 whole entry): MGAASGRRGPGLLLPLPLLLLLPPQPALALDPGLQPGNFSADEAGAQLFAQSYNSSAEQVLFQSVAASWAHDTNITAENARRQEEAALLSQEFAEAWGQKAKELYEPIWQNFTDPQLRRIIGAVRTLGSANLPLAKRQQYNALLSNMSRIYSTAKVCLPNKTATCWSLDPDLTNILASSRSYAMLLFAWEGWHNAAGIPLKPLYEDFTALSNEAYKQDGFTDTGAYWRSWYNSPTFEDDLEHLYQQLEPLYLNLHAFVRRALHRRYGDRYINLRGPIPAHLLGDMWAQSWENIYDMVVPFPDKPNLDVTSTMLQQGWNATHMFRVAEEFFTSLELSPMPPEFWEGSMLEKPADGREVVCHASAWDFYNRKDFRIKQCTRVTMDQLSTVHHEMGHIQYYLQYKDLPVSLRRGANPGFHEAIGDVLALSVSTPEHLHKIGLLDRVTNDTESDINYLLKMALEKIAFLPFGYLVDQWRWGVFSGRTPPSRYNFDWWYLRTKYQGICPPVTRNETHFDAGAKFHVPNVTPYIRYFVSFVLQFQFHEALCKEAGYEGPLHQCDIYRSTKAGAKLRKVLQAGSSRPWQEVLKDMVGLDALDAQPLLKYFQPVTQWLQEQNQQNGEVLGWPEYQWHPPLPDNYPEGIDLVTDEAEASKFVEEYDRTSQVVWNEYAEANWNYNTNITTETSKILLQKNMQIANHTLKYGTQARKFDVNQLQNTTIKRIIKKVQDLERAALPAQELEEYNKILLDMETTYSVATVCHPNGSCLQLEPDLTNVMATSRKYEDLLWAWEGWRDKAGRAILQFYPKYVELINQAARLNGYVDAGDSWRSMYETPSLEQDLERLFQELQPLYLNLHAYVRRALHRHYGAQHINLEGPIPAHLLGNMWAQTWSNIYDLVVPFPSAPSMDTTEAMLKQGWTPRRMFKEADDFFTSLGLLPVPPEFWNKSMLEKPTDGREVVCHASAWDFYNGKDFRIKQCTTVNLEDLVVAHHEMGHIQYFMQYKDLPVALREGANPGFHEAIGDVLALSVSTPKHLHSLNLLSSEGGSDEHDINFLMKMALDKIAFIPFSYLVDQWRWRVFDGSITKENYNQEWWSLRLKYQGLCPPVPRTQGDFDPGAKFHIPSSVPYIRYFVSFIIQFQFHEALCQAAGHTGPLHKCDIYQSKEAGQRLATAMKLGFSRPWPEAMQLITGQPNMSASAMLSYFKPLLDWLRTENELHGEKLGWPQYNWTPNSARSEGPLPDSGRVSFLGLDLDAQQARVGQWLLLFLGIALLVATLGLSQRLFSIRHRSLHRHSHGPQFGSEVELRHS

CC[C@@H](C)[C@@H]1NC(=O)[C@@H]2CCCN2C(=O)[C@H](Cc2ccc(O)cc2)NC(=O)[C@H](CC(N)=O)NC(=O)[C@H](Cc2ccccc2)NC(=O)[C@@H]2CCCN2C(=O)[C@H](CC(C)C)NC(=O)[C@@H]2CCCN2C1=O
Activity [1]: inactive

COc1cc(/C=C/C(=O)O[C@H]2[C@H](O[C@@H]3O[C@@H](C)[C@H](O)[C@@H](O)[C@H]3O)[C@H]3O[C@@H](c4ccc(O)c(O)c4)CO[C@@H]3O[C@@H]2CO)ccc1O
Activity [1]: inactive | inhibition [2]: 99.8% | inhibition [3]: 67.5%

C[C@@H]1O[C@@H](O[C@@H]2[C@H]3O[C@@H](c4ccc(O)c(O)c4)CO[C@@H]3O[C@H](CO)[C@H]2OC(=O)/C=C/c2ccc(O)c(O)c2)[C@H](O)[C@H](O)[C@H]1O
Activity [1]: inactive | inhibition [2]: 99.7% | inhibition [3]: 75.5%

C[C@@H]1O[C@@H](O[C@H]2[C@H](O)[C@@H](COC(=O)/C=C/c3ccc(O)c(O)c3)O[C@H]3OC[C@H](c4ccc(O)c(O)c4)O[C@@H]32)[C@H](O)[C@H](O)[C@H]1O
Activity [1]: inactive | inhibition [2]: 99.3% | inhibition [3]: 71.4%

CC(C)[C@@H]1NC(=O)[C@@H]2CCCN2C(=O)[C@H](Cc2ccccc2)NC(=O)CNC(=O)[C@H](C)NC(=O)[C@H](C)NC(=O)[C@H](Cc2ccccc2)NC(=O)[C@H](Cc2ccccc2)NC1=O (cyclo(AAGFPVFF))
Activity [1]: inactive

CC(C)C[C@@H]1NC(=O)[C@H](C(C)C)NC(=O)[C@@H]2CCCN2C(=O)[C@H](Cc2ccccc2)NC(=O)[C@H](C)NC(=O)[C@H](C(C)C)NC(=O)[C@@H]2CCCN2C(=O)[C@H](Cc2ccc(O)cc2)NC1=O (cyclo(AFPVLYPV))
Activity [1]: inactive

CC(C)C[C@@H]1NC(=O)[C@H](Cc2ccc(O)cc2)NC(=O)[C@@H]2CCCN2C(=O)[C@H](C(C)C)NC(=O)[C@H](C)NC(=O)[C@H](Cc2ccccc2)NC(=O)[C@@H]2CCCN2C(=O)[C@H](C(C)C)NC1=O [MICROTOENIN A] (cyclo(AVPYLVPF))
IC50 [4]: > 100 mg/L | IC50 [5]: > 100 mg/L | IC50 [6]: > 100 mg/L

CC(C)[C@@H]1NC(=O)[C@H](Cc2ccccc2)NC(=O)[C@H](Cc2ccccc2)NC(=O)[C@H](C)NC(=O)[C@H](C)NC(=O)CNC(=O)[C@H](Cc2ccccc2)NC(=O)[C@@H]2CCCN2C1=O [MICROTOENIN B] (cyclo(AAFFVPFG))
IC50 [4]: > 100 mg/L | IC50 [5]: > 100 mg/L | IC50 [6]: > 100 mg/L

CC[C@H](C)[C@@H]1NC(=O)[C@@H]2CCCN2C(=O)[C@H](CC(C)C)NC(=O)[C@@H]2CCCN2C(=O)[C@H](Cc2ccccc2)NC(=O)[C@H](CC(N)=O)NC(=O)[C@H](Cc2ccc(O)cc2)NC(=O)[C@@H]2CCCN2C1=O [MICROTOENIN C] (cyclo(FPLPIPYN))
IC50 [4]: > 100 mg/L | IC50 [5]: > 100 mg/L | IC50 [6]: > 100 mg/L
